Measured values published in ChEMBL document CHEMBL1137146, “Thiourea inhibitors of herpesviruses. Part 3: Inhibitors of varicella zoster virus” (Bioorg Med Chem Lett, 2004).

test system: Human alphaherpesvirus 3; assay: inhibitory concentration against Varicella zoster virus; assay type: functional, organism-based; conditions: not given
Method in brief: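 Compounds serially diluted and tested in duplicate against VZV. IC50 obtained by curve fitting with a sigmoidal Hill slope (0–100) model. The rest of the assay procedure follows earlier published work and is not given here.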

**Q.** Which IC50 does the source give for `C[C@@H](NC(=S)Nc1ccc(NC(=O)c2ccccc2F)cc1)c1ccccc1` (stereo in doubt; 9) here?
**A.** 700 nM

**Q.** `C[C@@H](NC(=S)Nc1ccc(NC(=O)c2ccccc2F)cc1)c1ccccc1` (stereo in doubt; 10) was tested. Which IC50 did it give?
**A.** > 19100 nM

**Q.** With `C[C@@H](NC(=S)Nc1ccc(NC(=O)c2ccccc2F)cc1)c1ccc(Br)cc1` (stereo in doubt; 11) as the compound, how does the IC50 read?
**A.** 130 nM

**Q.** With `C[C@@H](NC(=S)Nc1ccc(NC(=O)c2ccccc2F)cc1)c1ccc(Br)cc1` (stereo in doubt; 12) as the compound, how does the IC50 read?
**A.** 49100 nM

same assay, conditions: Human alphaherpesvirus 3

**Q.** With `CC(/N=C(\S)Nc1ccc(NC(=O)c2ccccc2F)c(C#N)c1)c1cc2ccccc2o1` (stereo not drawn) as the compound, how does the IC50 read?
**A.** 110 nM

**Q.** For `CC(/N=C(\S)Nc1ccc(NC(=O)c2ccccc2F)cc1)c1ccc(F)cc1` (stereo not drawn), which IC50 is on record?
**A.** 600 nM

**Q.** For `CC(/N=C(\S)Nc1cc(Br)c(NC(=O)c2ccccc2F)c(Br)c1)c1ccc(F)cc1` (stereo not drawn), which IC50 is on record?
**A.** 70 nM

**Q.** `CC(NC(=O)Nc1ccc(NC(=O)c2ccccc2F)c(C#N)c1)c1ccc(F)cc1` (stereo not drawn) was tested. Which IC50 did it give?
**A.** 30 nM

**Q.** How did the IC50 turn out when `CC(/N=C(\S)Nc1ccc(NC(=O)c2ccccc2F)c(C#N)c1)c1ccc(F)cc1` (stereo not drawn) was run?
**A.** 110 nM

**Q.** Which IC50 does the source give for `CC(/N=C(\S)Nc1ccc(NC(=O)c2cc3ccccc3cn2)cc1)c1ccc(F)cc1` (stereo not drawn) here?
**A.** 180 nM

**Q.** For `CC(NC(=O)Nc1ccc(NC(=O)c2ccccc2F)c(C#N)c1)c1cc2ccccc2o1` (stereo not drawn), which IC50 is on record?
**A.** 110 nM

**Q.** `CC(/N=C(\S)Nc1ccc(NC(=O)c2ccccc2F)cc1)c1ccc(Cl)cc1` (stereo not drawn) was tested. Which IC50 did it give?
**A.** 210 nM

**Q.** For `CC(/N=C(\S)Nc1ccc(NC(=O)c2ccc3ccccc3n2)cc1)c1ccc(F)cc1` (stereo not drawn), which IC50 is on record?
**A.** 90 nM

**Q.** `COc1cc(NC(=O)c2ccccc2F)ccc1/N=C(\S)NC(C)c1ccc(F)cc1` (stereo not drawn) was tested. Which IC50 did it give?
**A.** 1540 nM

**Q.** How did the IC50 turn out when `Cc1cc(N/C(S)=N/C(C)c2ccc(F)cc2)ccc1NC(=O)c1ccccc1F` (stereo not drawn) was run?
**A.** 120 nM

**Q.** How did the IC50 turn out when `Cc1cc(NC(=O)c2ccccc2F)ccc1N/C(S)=N/C(C)c1ccc(F)cc1` (stereo not drawn) was run?
**A.** 990 nM

**Q.** `CC(/N=C(\S)Nc1ccc(NC(=O)c2ccccc2F)cc1Cl)c1ccc(F)cc1` (stereo not drawn) was tested. Which IC50 did it give?
**A.** 1370 nM

**Q.** How did the IC50 turn out when `CC(/N=C(\S)Nc1ccc(NC(=O)c2ccccc2F)cc1)c1c[nH]c2ccccc12` (stereo not drawn) was run?
**A.** 9480 nM

**Q.** For `CC(C)(/N=C(\S)Nc1ccc(NC(=O)c2ccccc2F)cc1)c1ccccc1`, which IC50 is on record?
**A.** 9700 nM

**Q.** Which IC50 does the source give for `CC(NC(=S)Nc1ccc(NC(=O)c2ccccc2F)cc1)c1ccccc1` (stereo not drawn) here?
**A.** 1300 nM

**Q.** For `CC(/N=C(\S)Nc1ccc(NC(=O)c2ccccc2F)cc1)c1cc2ccccc2o1` (stereo not drawn), which IC50 is on record?
**A.** 180 nM

**Q.** `CC(/N=C(\S)Nc1ccc(-c2cc(-c3ccnc4ccccc34)no2)cc1)c1ccc(F)cc1` (stereo not drawn) was tested. Which IC50 did it give?
**A.** 190 nM

**Q.** For `CC(/N=C(\S)Nc1ccc(NC(=O)c2ccccc2F)cc1)c1ccc2ccccc2c1` (stereo not drawn), which IC50 is on record?
**A.** 4510 nM

**Q.** For `O=C(Nc1ccc(N/C(S)=N/Cc2ccccc2)cc1)c1ccccc1F`, which IC50 is on record?
**A.** > 26300 nM

**Q.** For `CCC(/N=C(\S)Nc1ccc(NC(=O)c2ccccc2F)cc1)c1ccc(F)cc1` (stereo not drawn), which IC50 is on record?
**A.** > 17600 nM

**Q.** Which IC50 does the source give for `CCOc1cc(N/C(S)=N/C(C)c2ccc(F)cc2)ccc1NC(=O)c1ccccc1F` (stereo not drawn) here?
**A.** 570 nM

**Q.** How did the IC50 turn out when `CC(/N=C(\S)Nc1ccc(-c2cc(Cc3ccccc3)no2)cc1)c1ccc(F)cc1` (stereo not drawn) was run?
**A.** 190 nM

**Q.** How did the IC50 turn out when `CC(/N=C(\S)Nc1ccc(NC(=O)c2ccccc2F)c(C(F)(F)F)c1)c1ccc(F)cc1` (stereo not drawn) was run?
**A.** 60 nM

**Q.** For `CC(NC(=S)Nc1ccc(NC(=O)c2ccccc2F)cc1)c1ccc(Br)cc1` (stereo not drawn), which IC50 is on record?
**A.** 420 nM

**Q.** For `COc1cc(N/C(S)=N/C(C)c2ccc(F)cc2)ccc1NC(=O)c1ccccc1F` (stereo not drawn), which IC50 is on record?
**A.** 90 nM

**Q.** With `CC(/N=C(\S)Nc1ccc(NC(=O)c2ccccc2F)cc1)c1ccc(C#N)cc1` (stereo not drawn) as the compound, how does the IC50 read?
**A.** 960 nM

**Q.** `COc1ccccc1C(=O)Nc1ccc(N/C(S)=N/C(C)c2ccc(F)cc2)cc1` (stereo not drawn) was tested. Which IC50 did it give?
**A.** 190 nM

**Q.** `CC(/N=C(\S)Nc1ccc(NC(=O)c2ccccc2F)cc1)c1csc2ccccc12` (stereo not drawn) was tested. Which IC50 did it give?
**A.** 3560 nM
